# In the library only some 3.4% were active in any assay of this set; here they are far more common.
# UCH37 inh: inhibitors of human deubiquitinating enzyme UCH37; Q9Y5K5; purified proteasome/UCH37, Ub-AMC cleavage fluorescence; inhibition, % (concentration not given with the values); 330,000 tested, 0.33% active;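 active means mean inhibition over replicate wells above about 20%, limit read from the data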;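 further: 0% = compound-free wells with enzyme and 100% = wells lacking proteasome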
# Target sequence (Q9Y5K5 whole entry, looked up): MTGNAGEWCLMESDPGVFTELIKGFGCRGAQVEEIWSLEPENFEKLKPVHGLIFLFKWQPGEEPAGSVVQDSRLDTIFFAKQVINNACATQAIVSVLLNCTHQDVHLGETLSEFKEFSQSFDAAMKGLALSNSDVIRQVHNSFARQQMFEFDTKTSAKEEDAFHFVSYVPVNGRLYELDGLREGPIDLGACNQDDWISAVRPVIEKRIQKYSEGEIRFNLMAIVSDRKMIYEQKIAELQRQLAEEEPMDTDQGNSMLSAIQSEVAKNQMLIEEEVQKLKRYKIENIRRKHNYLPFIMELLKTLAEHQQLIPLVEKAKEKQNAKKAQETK
#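 Assay system: Proteasome-bound UCH37. Buffer or medium: pH 7.4 Tris-HCl (50 mM) with ovalbumin, ATP-MgCl2, DTT. Incubation: 30 min preincubation with enzyme, 25 min cleavage at room temperature. Measured by: fluorescence, ex 355 nm, em 460 nm. Read-out basis: percent inhibition. Control set: wells without proteasome as full block, compound-free enzyme plus substrate as uninhibited.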
# A3A deaminase: human APOBEC3A DNA deaminase inhibition; P31941; recombinant A3A, FAM/TAMRA ssDNA deamination fluorescence; inhibition, % at 20 µM; 330,000 tested, 0.41% active; AID 493011;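 active means at least 40% inhibition at 20 µM here, with at most 30% in a related deaminase screen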;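 further: plate controls were A3A with DMSO for no effect and wells lacking A3A enzyme for full effect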
# Arrestin-AP2 inh: human beta-arrestin and AP2 interaction inhibition. 340,000 tested, 0.31% active. FITC-arrestin peptide / GST-AP2 beads, flow cytometry; AP2 beta2 appendage carries R879A mutation. AID 504490. inhibition, % at 10 µM;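 active means inhibition above a set limit, near 3 SD of compounds lacking own fluorescence, cut at about 54% in these data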;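 further: plate controls were DMSO wells for no effect and 5 µM unlabelled arrestin peptide for full effect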
#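 test system = AP2 appendage R879A on GSH beads | buffer or medium = PBS plus Tween 20 (0.05%) and BSA (0.1%) | incubation = 12 min plus 1 h, RT | detection = bead flow cytometry, FITC channel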
# AHR activator: activators of human aryl hydrocarbon receptor | P35869 | AHR-responsive luciferase reporter cells, luminescence | activation, % at 5 µM | 320,000 tested, 2.5% active | AID 2796; in the data active means activation above about 47%;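 further: 0% = vehicle wells and 100% = reference agonist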
# PolyA inh: blocks polyadenylation in yeast reporter cells; S. cerevisiae SKY197-pL101 polyadenylation reporter, beta-gal luminescence; efflux-impaired pdr1/pdr3 knockout yeast; score 100 = 6 SD above DMSO; AID 1875; 300,000 tested, 0.02% active; activity score, % at 12 µM;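 active means lowest replicate activity score at least 50, where 100 means six control SD above control mean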;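 further: yeast exposed to compound for 9 h at 30 °C; higher score means more reporter readthrough which indicates perturbed polyadenylation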
# APOBEC3G inh: APOBEC3G (human) deaminase inhibition | Q9HC16 | recombinant A3G, ssDNA deamination FAM/TAMRA fluorescence | inhibition, % at 20 µM | 330,000 tested, 0.28% active;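 active means inhibition of at least 40% at 20 µM, with no more than 30% in the related APOBEC3A deaminase screen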;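 further: plate controls were DMSO wells with A3G for no effect and wells lacking A3G enzyme for full effect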
# APOBEC3A confirm: APOBEC3A (human) deaminase inhibition, confirmed. shares compounds with A3A deaminase. recombinant A3A, ssDNA deaminase UDG fluorescence assay. inhibition, % at 20 µM. 1,400 tested, 63% active. AID 493151;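 active means inhibition reaching a set limit, 80% of the first screen's cutoff, at 20 µM in any replicate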;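 further: plate controls were DMSO wells with A3A for no effect and wells lacking A3A enzyme for full effect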
# UDG A3A counter: counter-screen for APOBEC3A inhibitors: UDG. shares compounds with A3A deaminase. UDG counterscreen, FAM/TAMRA uracil oligo fluorescence. inhibition, % at 20 µM. 1,000 tested, under 10 active; call rule not given here
# Active calls of the source: *; . = no result given.
SMILES,UCH37 inh,A3A deaminase,Arrestin-AP2 inh,AHR activator,PolyA inh,APOBEC3G inh,APOBEC3A confirm,UDG A3A counter
O=C(O)c1ccc2c3c(cccc13)C(=O)N(c1ccccc1)C2=O,9.8,63.2*,38.1,3.5,4.9,26.0,55.3*,-3.0
Cc1ccc(/C=N/NC(=S)NCCc2ccccc2)s1,.,-3.1,26.1,24.7,-21.6,-9.6,.,.
CC(C)(C=NO)/[N+]([O-])=C/c1ccccc1,3.6,.,.,.,.,.,.,.
COc1ccc(C=NN(CCC(=O)NC(C)(C)C)C2=NS(=O)(=O)c3ccccc32)cc1,-17.3,.,.,.,.,.,.,.
Cc1cccc(S(=O)(=O)c2c(N)n(N=Cc3ccco3)c3nc4ccccc4nc23)c1,-144.4,.,.,.,.,.,.,.
CCn1c2ccccc2c2cc(N=C3SC(CC(=O)Nc4ccccc4OC)C(=O)N3C)ccc21 (stereo unspecified),2.5,-1.0,18.4,2.1,-13.3,-0.6,.,.
Cc1ccc(C(=O)NN=Cc2ccc(OC(=O)c3cccs3)cc2)cn1,-2.5,.,.,.,.,.,.,.
COc1ccc(NC(=O)c2cc(-c3ccco3)nc3ccccc23)cc1S(=O)(=O)N1CCOCC1,-28.6,63.6,-12.2,12.6,-9.0,41.8,.,.
CC(C)C(CO)N1CCN(Cc2ccccc2)CCC1=O (stereo unspecified),5.1,61.4*,-5.6,-3.4,8.5,9.5,51.3*,3.8
CCc1noc(C)c1C(=O)N1CCN(S(=O)(=O)c2ccc(C(C)=O)cc2)CC1,-1.3,40.0*,-5.8,-0.1,10.0,0.9,-1.8,.
CC(C)NC(=O)CSc1nnc2sc3ccccc3n12,1.3,0.5,-2.4,7.2,-22.3,-5.0,.,.
COc1cc(CNc2nc(C)c([N+](=O)[O-])c(C)c2C#N)cc(OC)c1,3.5,-1.2,-5.3,7.7,-4.8,-4.1,.,.
CN(C)c1ccc(NC(=O)C(=O)C2C(=O)Nc3ccccc32)cc1 (stereo unspecified),7.6,0.1,17.1,10.9,-22.0,-1.0,.,.
CCOc1ccccc1OCCC(=O)OCC(=O)Nc1c(C)cc(C)cc1C,0.3,62.0*,-9.5,-0.7,-19.6,9.9,23.1,.
CNC(=S)NN=C(C)c1ccc2c(c1)OCO2,4.3,.,.,.,.,.,.,.
CNC(=O)c1cc(Cl)c(OC)c(OC)c1,1.1,56.9*,-8.9,9.2,0.1,12.0,11.6,.
CC(=O)OCC[n+]1c(C)n(-c2ccccc2)c2ccc(Cl)cc21,0.3,41.6*,-13.8,-1.6,-10.2,11.4,84.5*,-2.7
CSCCOC(=O)c1[nH]c2c(c1C)C(=O)CC(c1ccco1)C2 (stereo unspecified),5.7,43.8*,10.8,21.4,2.1,22.3,39.2*,0.4
O=C(CC1(O)C(=O)Nc2ccccc21)c1ccc2c(c1)OCO2 (stereo unspecified),2.4,78.7*,18.4,2.1,7.5,-1.8,3.7,-0.3
Cc1ccc(S(=O)(=O)N(CC(=O)O)Cc2ccco2)cc1,0.9,51.6*,8.9,0.3,6.5,12.3,56.3*,0.9
N#Cc1c(SCC(=O)Nc2nc3ccc(Br)cc3s2)sc2c(O)cc(=O)[nH]c12,.,42.5*,-11.5,14.1,-8.3,26.9,39.3*,-3.9
Cc1cc(C(=O)NN=Cc2cc(Br)ccc2OC(=O)c2ccccc2)n[nH]1,5.7,.,.,.,.,.,.,.
COC(=O)C1=C(C)N(CC2CC2)C(=NCc2cccc(Cl)c2)N[C@H]1c1ccccc1,1.3,59.2*,0.8,-0.4,1.1,8.2,44.1*,.
O=C(NN=CC1CC2CCC1C2)c1ccc2c(c1)OCO2 (stereo unspecified),0.5,.,.,.,.,.,.,.
Cc1ccccc1NC(=O)N(C(C)C)C(C)C,0.1,83.2*,-9.0,-1.4,-3.2,-3.7,-1.6,-2.5
